ChEMBL document CHEMBL1131132, “Acetylcholinesterase inhibitors: synthesis and structure-activity relationships of omega-[N-methyl-N-(3-alkylcarbamoyloxyphenyl)- methyl]aminoalkoxyheteroaryl derivatives” (J Med Chem, 1998)

Legend:
[1] = target: Cholinesterases; ACHE & BCHE (Homo sapiens) (UniProt P06276+P22303); assay: It is the ratio of IC50 for butyrl cholinesterase (BuChE ) to that of acetylcholinesterase (AChE); format: protein assay
Summary of the method: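 Ellman method, 0.1 M phosphate pH 8.0, 340 µM DTNB. AChE: human erythrocyte 0.035 unit/mL, 550 µM acetylthiocholine. BuChE: human serum 0.035 unit/mL, 550 µM butyrylthiocholine.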

[2] = target: T1, Acetylcholinesterase (Rattus norvegicus, UniProt P37136); assay: Inhibitory concentration against rat brain acetylcholinesterase AChE
T1 sequence (P37136 whole entry): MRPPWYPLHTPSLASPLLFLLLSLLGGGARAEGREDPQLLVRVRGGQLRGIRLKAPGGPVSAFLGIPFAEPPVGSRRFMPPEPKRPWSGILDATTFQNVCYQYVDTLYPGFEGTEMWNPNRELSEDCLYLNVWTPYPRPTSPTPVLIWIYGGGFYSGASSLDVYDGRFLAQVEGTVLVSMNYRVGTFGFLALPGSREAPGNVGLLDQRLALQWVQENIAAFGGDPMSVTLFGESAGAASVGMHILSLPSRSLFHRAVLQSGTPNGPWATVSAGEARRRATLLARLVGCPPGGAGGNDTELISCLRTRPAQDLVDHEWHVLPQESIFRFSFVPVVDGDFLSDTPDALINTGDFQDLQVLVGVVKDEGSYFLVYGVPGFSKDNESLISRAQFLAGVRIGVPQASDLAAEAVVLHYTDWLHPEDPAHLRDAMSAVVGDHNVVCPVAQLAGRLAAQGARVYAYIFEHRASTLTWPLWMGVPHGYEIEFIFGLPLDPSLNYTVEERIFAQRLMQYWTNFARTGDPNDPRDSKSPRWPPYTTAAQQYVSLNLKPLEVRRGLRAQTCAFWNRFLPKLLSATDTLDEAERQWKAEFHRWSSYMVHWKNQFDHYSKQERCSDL
Summary of the method: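 Adult Wistar rat cerebral cortex, stored frozen, homogenized 1:200 w/v in 25 mM phosphate pH 7.4, warmed 37 °C 5 min, spun 50000g 15 min at 4 °C; pellet resuspended as AChE-enriched fraction. Compound in PBS pH 7.4 with tritiated ACh (final 0.4 mM), 15 min at 37 °C; stopped with chloroacetic acid/NaCl/NaOH; ³H-acetate extracted into isoamyl alcohol/toluene, scintillation counted.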

Sequence of Cholinesterases; ACHE & BCHE (Homo sapiens) (P06276 whole entry, looked up): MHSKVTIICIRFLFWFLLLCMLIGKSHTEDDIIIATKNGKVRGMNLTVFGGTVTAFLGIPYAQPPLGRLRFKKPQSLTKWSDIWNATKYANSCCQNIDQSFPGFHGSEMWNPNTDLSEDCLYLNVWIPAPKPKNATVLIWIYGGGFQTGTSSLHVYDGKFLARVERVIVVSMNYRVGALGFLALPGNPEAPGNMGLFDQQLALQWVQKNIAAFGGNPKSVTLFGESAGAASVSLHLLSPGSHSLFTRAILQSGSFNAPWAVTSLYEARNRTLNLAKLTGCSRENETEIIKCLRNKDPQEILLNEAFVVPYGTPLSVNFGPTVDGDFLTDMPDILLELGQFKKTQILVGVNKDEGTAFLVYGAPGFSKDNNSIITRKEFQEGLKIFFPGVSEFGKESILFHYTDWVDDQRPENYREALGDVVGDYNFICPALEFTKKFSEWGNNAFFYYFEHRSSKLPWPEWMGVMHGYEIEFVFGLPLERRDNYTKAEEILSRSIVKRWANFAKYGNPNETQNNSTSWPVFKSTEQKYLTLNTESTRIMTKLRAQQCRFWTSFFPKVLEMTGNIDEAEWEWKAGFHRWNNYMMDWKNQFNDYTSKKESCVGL
Sequence of Cholinesterases; ACHE & BCHE (Homo sapiens) (P22303 whole entry, looked up): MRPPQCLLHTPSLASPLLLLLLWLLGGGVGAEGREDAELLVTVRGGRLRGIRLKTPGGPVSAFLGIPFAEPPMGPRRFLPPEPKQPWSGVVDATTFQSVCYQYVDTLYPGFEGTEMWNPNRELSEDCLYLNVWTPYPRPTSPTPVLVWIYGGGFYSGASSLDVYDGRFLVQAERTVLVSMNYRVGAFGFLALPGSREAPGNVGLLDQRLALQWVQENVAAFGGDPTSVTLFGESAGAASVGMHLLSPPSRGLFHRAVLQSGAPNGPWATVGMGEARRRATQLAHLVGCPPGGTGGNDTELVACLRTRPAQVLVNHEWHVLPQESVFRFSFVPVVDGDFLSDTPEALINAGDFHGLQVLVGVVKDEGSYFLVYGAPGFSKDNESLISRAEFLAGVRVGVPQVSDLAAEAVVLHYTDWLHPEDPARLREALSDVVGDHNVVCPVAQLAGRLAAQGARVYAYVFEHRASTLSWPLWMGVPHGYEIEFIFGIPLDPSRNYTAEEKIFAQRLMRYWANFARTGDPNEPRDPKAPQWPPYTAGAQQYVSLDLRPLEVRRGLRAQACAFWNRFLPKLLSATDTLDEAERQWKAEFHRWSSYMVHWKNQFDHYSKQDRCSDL

Structure (SMILES)	Ratio [1]	IC50 [2] [nM]
CNC(=O)Oc1cccc(CN(C)CCCOc2ccc3c(=O)cc(-c4ccccc4)oc3c2)c1	8.2	0.6
CN(CCCOc1ccc2c(=O)c3ccccc3oc2c1)Cc1cccc(OC(=O)Nc2ccccc2)c1	71.4	> 1000
CNC(=O)Oc1cccc(CN(C)CCCOc2ccc3ccc(=O)oc3c2)c1	0.6	1.5
CCCCCCCNC(=O)Oc1cccc(CN(C)CCCOc2ccc3ccc(=O)oc3c2)c1	5	2
CNC(=O)Oc1cccc(CN(C)CCCCCOc2ccc3c(=O)c4ccccc4oc3c2)c1	101	> 100
CCCCNC(=O)Oc1cccc(CN(C)CCCOc2ccc3c(=O)c4cccnc4oc3c2)c1	2.7	70
